Source: ChEMBL document CHEMBL1134227, “The design of phenylglycine containing benzamidine carboxamides as potent and selective inhibitors of factor Xa” (Bioorg Med Chem Lett, 2001)
“And” between values parts separate entries of the source, which are not always exact repeats. Equal values may be shown once.

Experiments:
[1] = target: Coagulation factor X (Homo sapiens, UniProt P00742); assay: Binding affinity against human coagulation factor Xa
Method in brief: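 Human fXa at 100 pM final with Pefachrome-FXA substrate, in 100 mM phosphate buffer with 0.1% bovine serum albumin at pH 7.4. Compounds were taken from Me₂SO stocks into the buffer.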

[2] = target: Serine protease 1 (Homo sapiens, UniProt P07477); assay: Binding affinity against human trypsin
Sequence of Serine protease 1 (P07477 whole entry): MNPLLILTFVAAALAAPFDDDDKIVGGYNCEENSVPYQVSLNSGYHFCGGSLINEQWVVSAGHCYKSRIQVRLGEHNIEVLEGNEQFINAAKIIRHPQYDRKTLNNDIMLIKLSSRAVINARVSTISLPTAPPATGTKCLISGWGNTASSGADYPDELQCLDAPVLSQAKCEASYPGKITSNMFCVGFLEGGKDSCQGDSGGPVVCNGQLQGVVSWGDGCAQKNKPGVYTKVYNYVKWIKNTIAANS
Method in brief: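 Human trypsin at 1 nM final with Pefachrome-TRY chromogenic substrate, in 100 mM phosphate, 0.1% bovine serum albumin, pH 7.4. Test compounds were dissolved in Me₂SO and diluted into the assay buffer. The read-out was the optical density increase at 405 from substrate cleavage.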

[3] = target: Prothrombin (Homo sapiens, UniProt P00734); assay: Affinity for human thrombin
Method in brief: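 Chromogenic assay with 1 nM human thrombin and Pefachrome-TH substrate, in 100 mM phosphate buffer with 0.1% bovine serum albumin at pH 7.4. Compounds were dissolved in Me₂SO and diluted into the buffer. Hydrolysis was followed as the rise in optical density at 405 on a microplate reader.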

Sequence of Coagulation factor X (P00742 41-179 limits assumed): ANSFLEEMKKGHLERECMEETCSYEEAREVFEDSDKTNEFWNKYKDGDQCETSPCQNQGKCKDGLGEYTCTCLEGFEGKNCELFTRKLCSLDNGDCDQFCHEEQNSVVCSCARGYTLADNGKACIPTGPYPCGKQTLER
Sequence of Coagulation factor X (P00742 235-488 limits assumed): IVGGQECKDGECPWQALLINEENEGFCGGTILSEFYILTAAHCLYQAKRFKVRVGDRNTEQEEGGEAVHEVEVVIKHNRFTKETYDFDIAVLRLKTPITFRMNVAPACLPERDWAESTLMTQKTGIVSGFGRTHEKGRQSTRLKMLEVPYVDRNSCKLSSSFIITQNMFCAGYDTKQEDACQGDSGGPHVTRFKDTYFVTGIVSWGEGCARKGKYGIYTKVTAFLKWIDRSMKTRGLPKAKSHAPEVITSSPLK

Structure (SMILES)	Ki [1] [nM]	Ki [2]	Ki [3] [µM]
CC(C)[C@H](NC(=O)c1cccc(C(=N)N)c1)C(=O)NCC1CCC(CN)CC1 (stereo partly specified)	38000	12.6 µM	–
N=C(N)c1cccc(C(=O)N[C@@H](C(=O)NCc2ccc(CN)cc2)c2ccccc2)c1	500	4.1 µM	26
CSCC[C@H](NC(=O)c1cccc(C(=N)N)c1)C(=O)NCC1CCC(CN)CC1 (stereo partly specified)	10500	7.9 µM	–
CC(C)[C@@H](NC(=O)c1cccc(C(=N)N)c1)C(=O)NCC1CCC(CN)CC1 (stereo partly specified)	–	16.2 µM	–
COc1ccc(CNC(=O)[C@H](NC(=O)c2cccc(C(=N)N)c2)c2ccccc2)cc1	28	5.5 µM	2.3
Cc1ccc(CNC(=O)[C@H](NC(=O)c2cccc(C(=N)N)c2)c2ccccc2)cc1	42	4.9 µM	–
N=C(N)c1cccc(C(=O)N[C@@H](C(=O)NCCCc2ccccc2)c2ccccc2)c1	145	2.2 µM	–
N=C(N)c1cccc(C(=O)NCC(=O)NCC2CCC(CN)CC2)c1 (stereo unspecified)	–	23 µM	–
N=C(N)c1cccc(C(=O)N[C@H](Cc2ccccc2)C(=O)NCC2CCC(CN)CC2)c1 (stereo partly specified)	25700	17.4 µM	–
N=C(N)c1cccc(C(=O)N[C@@H](C(=O)N2CCC(C(=O)c3ccc(F)cc3)CC2)c2ccccc2)c1	10	0.54 µM	1.18
N=C(N)c1cccc(C(=O)N[C@@H](C(=O)NCC2CCC(CN)CC2)C2CCCCC2)c1 (stereo partly specified)	500	8.5 µM	–
CSCC[C@@H](NC(=O)c1cccc(C(=N)N)c1)C(=O)NCC1CCC(CN)CC1 (stereo partly specified)	2300	10 µM	–
N=C(N)c1cccc(C(=O)NC(C(=O)NCC2CCC(CN)CC2)c2ccc(-c3ccccc3)cc2)c1 (stereo unspecified)	800	1.1 µM	–
N=C(N)c1cccc(C(=O)NC(C(=O)NCC2CCC(CN)CC2)c2ccc(Cl)cc2)c1 (stereo unspecified)	2500	6 µM	–
N=C(N)c1cccc(C(=O)N[C@@H](Cc2ccccc2)C(=O)NCC2CCC(CN)CC2)c1 (stereo partly specified)	33900	12.6 µM	–
N=C(N)c1cccc(C(=O)NC(C(=O)NCC2CCC(CN)CC2)c2cccc(Cl)c2)c1 (stereo in doubt; 11)	300	5.1 µM	–
N=C(N)c1cccc(C(=O)N[C@H](C(=O)NCC2CCC(CN)CC2)C2CCCCC2)c1 (stereo partly specified)	7800	3.6 µM	–
N=C(N)c1cccc(C(=O)NC(C(=O)NCC2CCC(CN)CC2)c2ccccc2)c1 (stereo unspecified)	–	4.5 µM and 5.6 µM	6.5
N=C(N)c1cccc(C(=O)NC(C(=O)NCC2CCC(CN)CC2)c2cccc3ccccc23)c1 (stereo unspecified)	100	2.1 µM	–
N=C(N)c1cccc(C(=O)NC(C(=O)NCC2CCC(CN)CC2)c2cccc(Cl)c2)c1 (stereo in doubt; 9)	300	3.9 µM	–

The remaining lines, values ahead:

Ki [1] [nM]	Ki [2]	Ki [3] [µM]	Structure (SMILES)
13	0.56 µM	17.8	N=C(N)c1cccc(C(=O)N[C@@H](C(=O)N2CCN(c3ccncc3)CC2)c2ccccc2)c1
30	0.65 µM	1.35	N=C(N)c1cccc(C(=O)N[C@@H](C(=O)N2CCC(Cc3ccccc3)CC2)c2ccccc2)c1
16	0.34 µM	1.74	N=C(N)c1cccc(C(=O)N[C@@H](C(=O)N2CCN(c3ccccc3)CC2)c2ccccc2)c1
120	2.2 µM	7.94	N=C(N)c1cccc(C(=O)N[C@@H](C(=O)N2CCN(Cc3ccccc3)CC2)c2ccccc2)c1
850	3.3 µM	3.1	N=C(N)c1cccc(C(=O)N[C@@H](C(=O)NCCc2ccccc2)c2ccccc2)c1
–	0.46 µM	7.94	N=C(N)c1cccc(C(=O)N[C@@H](C(=O)N2CCN(C(=O)c3ccccc3)CC2)c2ccccc2)c1
910	5.4 µM	8.5	N=C(N)c1cccc(C(=O)N[C@@H](C(=O)NCc2ccccc2)c2ccccc2)c1
15	1.26 µM	3.8	N=C(N)c1cccc(C(=O)N[C@@H](C(=O)N2CCN(c3ccc(F)cc3)CC2)c2ccccc2)c1
–	0.32 µM	1.26	N=C(N)c1cccc(C(=O)N[C@@H](C(=O)N2CCC(C(=O)c3ccccc3)CC2)c2ccccc2)c1
